In ChEMBL document CHEMBL1123449, “9,11-Epoxy-9-homo-14-oxaprosta-5-enoic acid derivatives. Novel inhibitors of fatty acid cyclooxygenase” (J Med Chem, 1986):

Columns and labels:
Homo sapiens [1] = species: Homo sapiens; assay: In vitro inhibition of arachidonic acid induced platelet aggregation of human platelet-rich plasma; type: functional; settings: read-out: I50
Outline: (§1)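 Aggregation of human platelet-rich plasma triggered with arachidonic acid at 800 μM. The method follows an earlier report, and the value is given as I50.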

Homo sapiens [2] = species: Homo sapiens; assay: In vitro ability to inhibit arachidonic acid induced platelet aggregation (AAIPA) of human platelet-rich plasma (PRP); type: functional; outline: as §1
Homo sapiens [3] = species: Homo sapiens; assay: In vitro ability to inhibit adenosine diphosphate induced platelet aggregation (ADPIPA) of human platelet-rich plasma (PRP), and I50 value was reported from single determination.; type: functional, organism-based; settings: read-out: I50
Homo sapiens [4] = species: Homo sapiens; assay: In vitro ability to inhibit adenosine diphosphate induced platelet aggregation (ADPIPA) of human platelet-rich plasma (PRP); type: functional; settings: read-out: I50
Homo sapiens [5] = species: Homo sapiens; assay: In vitro ability to cause dose dependent inhibition of arachidonic acid (AA) conversion to thromboxane A2 (TXA2 ); type: functional; settings: read-out: I50
Outline: (§2)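 Compound incubated with platelet lysate at several concentrations. Read-out is inhibition of arachidonic acid conversion to TXA2, measured as TXB2 production, and to PGE2. The value is given as I50.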

Homo sapiens [6] = species: Homo sapiens; assay: In vitro ability to cause dose dependent inhibition of arachidonic acid (AA) conversion to PGE-2; type: functional; settings: read-out: I50; outline: as §2

| Structure (SMILES) | IC50 (Homo sapiens [1]; Homo sapiens, Plasma) | further results |
| --- | --- | --- |
| CCC/C=C\COCC1C2CCC(O2)C1C/C=C\CCCC(=O)O (stereo not drawn) | 3.3 µM | – |
| CCCC#CCOCC1C2CCC(O2)C1C/C=C\CCCC(=O)O (stereo not drawn) | 0.2 µM | – |
| O=C(O)CCC/C=C\CC1C2CCC(O2)C1COCC1CCCCC1 (stereo not drawn) | 165 µM | – |
| CCCCCCOCC1C2CCC(O2)C1CCCCCCC(=O)O (stereo not drawn) | 0.2 µM | – |
| CCCC[C@@H](O)/C=C/C1C2CCC(O2)C1C/C=C\CCCC(=O)O (stereo partly drawn) | – | AC50 (Homo sapiens [2]): 2.5 µM |
| CCCCCCOC(C)C1C2CCC(O2)C1CC=CCCCC(=O)O (stereo not drawn) | 14 µM | – |
| CCCCCCOC[C@@H]1C2CCC(O2)[C@H]1C/C=C\CCCC(=O)O (stereo in doubt; 9) | – | IC50 (Homo sapiens [1]): 25 µM |
| CCCCCC(C)OCC1C2CCC(O2)C1C/C=C\CCCC(=O)O (stereo in doubt; form 2) | – | IC50 (Homo sapiens [1]): 3.2 µM |
| O=C(O)CCCCC1CC2C3CCC(O3)C2CO1 (stereo not drawn) | > 1000 µM | – |
| O=C(O)CCC/C=C\CC1C2CCC(O2)C1COCCCc1ccccc1 (stereo not drawn) | 26 µM | – |
| COc1ccc2c(c1)c(CC(=O)O)c(C)n2C(=O)c1ccc(Cl)cc1 [INDOMETHACIN] | 4 µM | – |
| COCC1C2CCC(O2)C1C/C=C\CCCC(=O)O (stereo not drawn) | 22 µM | – |
| CCCCC[C@H](O)/C=C/[C@H]1C2CCC(O2)[C@@H]1C/C=C\CCCC(=O)O (stereo partly drawn) | 0.3 µM | IC50 (Homo sapiens [3]): 1.6 µM |
| CCCCC(C)COCC1C2CCC(O2)C1C/C=C\CCCC(=O)O (stereo not drawn) | 7.4 µM | – |
| CCCCC[C@H](O)/C=C/[C@@H]1C2CCC(O2)[C@@H]1C/C=C\CCCC(=O)O (stereo partly drawn) | – | IC50 (Homo sapiens [4]): 300 µM |
| CCCCCCOC[C@@H]1C2CCC(O2)[C@H]1C/C=C\CCCC(=O)O (stereo in doubt; 1) | – | IC50 (Homo sapiens [4]): > 1000 µM; IC50 (Homo sapiens [5]): 6.3 µM; IC50 (Homo sapiens [1]): 0.5 µM; IC50 (Homo sapiens [6]; Homo sapiens): 3.8 µM; IC50 (Homo sapiens [6]): 6.3 µM |
| CCCCCCOC[C@@H]1C2CCC(O2)[C@@H]1C/C=C\CCCC(=O)O (single isomer, unassigned; (-)) | – | IC50 (Homo sapiens [1]): 38.5 µM |
| CCCCCOCCC1C2CCC(O2)C1C/C=C\CCCC(=O)O (stereo not drawn) | 105 µM | – |
| CCCCCCCO[C@@H]1C2CCC(O2)[C@@H]1C/C=C\CCCC(=O)O (stereo partly drawn) | 340 µM | – |
| CC(=O)Oc1ccccc1C(=O)O [ASPIRIN] | 185 µM | – |
| CCCCCCCCOCC1C2CCC(O2)C1C/C=C\CCCC(=O)O (stereo not drawn) | 32 µM | – |
| CCCCCCCO[C@H]1C2CCC(O2)[C@@H]1C/C=C\CCCC(=O)O (stereo partly drawn) | 120 µM | – |
| CCC/C=C/COCC1C2CCC(O2)C1C/C=C\CCCC(=O)O (stereo not drawn) | 0.3 µM | – |
| C=CCOCC1C2CCC(O2)C1C/C=C\CCCC(=O)O (stereo not drawn) | 6 µM | – |
| CCCCCCOC[C@@H]1C2CCC(O2)[C@@H]1C/C=C\CCCC(=O)O (stereo in doubt; 10) | – | IC50 (Homo sapiens [1]): 10 µM |
| CCCCCCOC[C@@H]1C2CCC(O2)[C@H]1C/C=C\CCCC(=O)O (stereo in doubt; 11) | – | IC50 (Homo sapiens [1]): 18 µM |
| CCCCCC(C)OCC1C2CCC(O2)C1C/C=C\CCCC(=O)O (stereo in doubt; form 1) | – | IC50 (Homo sapiens [1]): 23 µM |
| CC/C=C/CCOCC1C2CCC(O2)C1C/C=C\CCCC(=O)O (stereo not drawn) | 0.5 µM | – |
